The values below come from paper PMC9950857 (RSC Advances, 2023).

The structures appear in SMILES notation. Marks after values point to notes of the source that are not given here.

Experiment [1] deals with T1, pancreatic lipase (Sus scrofa, UniProt P00591).
T1 sequence (P00591 1-450): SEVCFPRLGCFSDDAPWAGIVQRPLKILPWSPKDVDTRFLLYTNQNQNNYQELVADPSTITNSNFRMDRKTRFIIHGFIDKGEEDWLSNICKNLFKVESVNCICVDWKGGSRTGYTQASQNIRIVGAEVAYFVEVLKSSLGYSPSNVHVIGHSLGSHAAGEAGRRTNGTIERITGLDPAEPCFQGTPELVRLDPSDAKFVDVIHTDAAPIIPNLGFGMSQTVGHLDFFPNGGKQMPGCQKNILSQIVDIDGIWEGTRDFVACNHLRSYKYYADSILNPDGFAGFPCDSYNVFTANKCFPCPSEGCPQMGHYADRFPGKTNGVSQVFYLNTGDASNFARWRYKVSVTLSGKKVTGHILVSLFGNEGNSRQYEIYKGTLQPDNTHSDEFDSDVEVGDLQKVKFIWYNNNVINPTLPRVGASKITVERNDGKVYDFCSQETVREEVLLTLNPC
In words: Fluorescence titration. As to conditions: for ΔG: from fluorescence data; for Kd: K a (binding constant). It counts as binding. In outline:
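Lipase held at 6.0×10^-6 M final with 0 to 4.2×10^-5 M final test compound, in 5.0×10^-2 M Tris–HCl pH 7.4. Spectra recorded at 277, 298 and 310 K: excitation 280 nm, emission 300–500 nm, slits 5 nm. Intensities corrected for inner-filter effect.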

The target of experiment [2] is T1, pancreatic lipase. In words: ITC analysis of HYP titrated into lipase. It is filed as binding. The method in brief:
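Calorimetric titration: 1.0×10^-4 M lipase in the cell, containing 1% ethanol, titrated with 1.0×10^-3 M test compound. Injections at 180 s intervals, stirring at 250 rpm; other solutions degassed. First injection discarded. Integrated heats corrected for dilution and fitted against molar ratio. ΔG from −RT lnKa; ΔS from ΔG = ΔH − TΔS.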
In general terms: ITC needs no label: the signal is the heat of the interaction.

Experiment [3] addresses T1, pancreatic lipase. In words: Enzymatic assay of lipase activity. It counts as biochemical. The following applies: for inhibition type: Lineweaver–Burk plots, 310 K, 405 nm, pNPC 2.0–3.6 × 10^−3 M.
In experiment [4] the target is T1, pancreatic lipase. In words: Synchronous fluorescence spectroscopy. It is filed as binding. The following applies: HYP 4.2 × 10^−5 M, 298 K.
Experiment [5] deals with T1, pancreatic lipase. In words: Time-resolved fluorescence measurements. It is filed as binding. As to conditions: fluorescence titration and time-resolved fluorescence. In outline:
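Fluorescence lifetimes of free lipase and of the lipase–test compound complex at 298 K. Excitation 280 nm, emission 345 nm. Decays analysed by tail fitting, with fits judged by χ². Average lifetime calculated as Σαiτi.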

Experiment [6] has as its target T1, pancreatic lipase. In words: Fourier-transform infrared spectroscopy of lipase secondary structure. The following applies: ratio of lipase to HYP increased from 1 : 0 to 1 : 4, FT-IR, 298 K. In outline: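 FT-IR at 298 K: 128 scans at 4 cm⁻¹ resolution. Lipase at 2.0×10^-4 M, alone or with test compound at different ratios. Background, protein and compound spectra subtracted; samples scanned over 1700–1500 cm⁻¹. Amide bands analysed by peak fitting.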

Experiment [7] has as its target T1, pancreatic lipase. The following applies: cited from earlier work.
The next experiment has as its system lipase. As to conditions: cited from earlier work.
The mark [8] stands for this setting: from fluorescence data at 277, 298, 310 K.

Broadly, the Kd is a measure of binding affinity in units of concentration. A low value points to a tighter complex. As usually defined, the IC50 is the point on the concentration scale where inhibition reaches its midpoint. High values mean weaker potency in that assay, low ones greater potency in that assay. With `O=c1c(O[C@@H]2O[C@H](CO)[C@H](O)[C@H](O)[C@H]2O)c(-c2ccc(O)c(O)c2)oc2cc(O)cc(O)c12` [HYP, quercetin-3-O-β-D-galactoside], on pancreatic lipase [1] (277 K), the “K SV (Stern–Volmer quenching constant)” value is reported as 7.113 ± 0.029^a × 10^4 M^−1, the KSV is recorded as 7.113 ± 0.029 × 10^4 M^−1, the “n (Hill coefficient)” value is listed as 1.379 and the ΔG was -8.32 kcal/mol. Besides, on pancreatic lipase [1] (277 K), binding was characterised by a dissociation constant (Kd) of 0.283 µM. Further, at pancreatic lipase [1] (298 K), the “K SV (Stern–Volmer quenching constant)” value is listed as 6.826 ± 0.010^b × 10^4 M^−1; the “n (Hill coefficient)” value is recorded as 1.337; the ΔG was -8.489 kcal/mol; the affinity, expressed as Kd, was 0.526 µM. Further, at pancreatic lipase [1] (310 K), the “K SV (Stern–Volmer quenching constant)” value is 6.247 ± 0.060^b × 10^4 M^−1, the KSV is 6.247 ± 0.060 × 10^4 M^−1, the binding constant is 1.048e+06 M⁻¹ and the “n (Hill coefficient)” value came to 1.286. At pancreatic lipase [1] (310 K), this compound showed a ΔG of -8.587 kcal/mol and a Kd of 0.954 µM. Further, the n values entry on pancreatic lipase [1] (at different temperatures (277, 298, 310 K)) is reported as “greater than 1”. Further, on pancreatic lipase [1] (setting [8]), the ΔH was -6.085 kcal/mol and the ΔS was 33.77 J mol^−1 K^−1. Moreover, the Kd on pancreatic lipase [2] was 6.35 µM. On pancreatic lipase [2] (ITC), this compound returned a ΔG of -7.091 kcal/mol, a ΔH of -5.569 kcal/mol and a ΔS of 21.36 J mol^−1 K^−1. Further, on pancreatic lipase [3], the IC50 came out at 1920 µM and the inhibition type entry is given as “non-competitive inhibitor”. Also, on pancreatic lipase [4] (Δλ = 15 nm), the “decrease of Tyr residue fluorescence intensity” value came out at 65.86%. Further, the “decrease of Trp residue's fluorescence intensity” value at pancreatic lipase [4] (Δλ = 60 nm) came to 73.65%. Moreover, at pancreatic lipase [5], the quenching mechanism entry is “static quenching”. Also, the “decrease of α-helix in lipase” value on pancreatic lipase [6] was determined as 1.6%.

As to `CCCCCCCCCCC[C@@H](C[C@@H]1OC(=O)[C@H]1CCCCCC)OC(=O)[C@H](CC(C)C)NC=O` [orlistat, reference compound], the inhibition type result against pancreatic lipase [3] is given as “competitive inhibition”. The reversibility of inhibition result at pancreatic lipase [7] is given as “irreversible inhibition”.

As to `C[C@@H]1O[C@@H](Oc2c(-c3ccc(O)c(O)c3)oc3cc(O)cc(O)c3c2=O)[C@H](O)[C@H](O)[C@H]1O` [quercetin 3-rhamnoside], the lipase inhibition result in the experiment with lipase is given as “effective in lipase inhibition”.
